Here are results for twelve compounds from ChEMBL document CHEMBL1132203, “Synthesis and biological properties of novel pyridinioalkanoyl thiolesters (PATE) as anti-HIV-1 agents that target the viral nucleocapsid protein zinc fingers” (J Med Chem, 1999).

In assay [1] the test system is Human immunodeficiency virus 1. As to the kind of experiment: Antiviral activity against HIV-1 infected CEM-SS cells was determined in XTT cytoprotection assay. The assay is classed as functional, organism-based. The settings on record: Human immunodeficiency virus 1, CEM-SS. Summed up:
(§1)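 CEM-SS cells infected with HIV-1 RF at MOI 0.01, scored by XTT dye-reduction cytoprotection. EC50 is the concentration giving 50% protection of infected cells. IC50 is the concentration causing 50% cytotoxicity (growth inhibition). High test concentration 316 μM.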
On the technique in general: Formazan colour is commonly taken as a measure of viable cells.

The target in assay [2] is Human immunodeficiency virus type 1 reverse transcriptase (Human immunodeficiency virus 1, UniProt Q72547). As to the kind of experiment: 50% Inhibitory activity against reverse transcriptase; No inhibition at a highest dose of 100 uM. Summed up:
(§2)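 Top test level 100 μM; IC50 is the concentration inhibiting 50% of the indicated activity, with reference inhibitors run as positive controls. Integrase uses recombinant HIV-1 integrase, scored on 3'-processing and strand transfer. Protease uses recombinant HIV-1 protease cleaving the peptide Ala-Ser-Glu-Asn-Try-Pro-Ile-Val-amide, read by HPLC. Reverse transcriptase uses recombinant HIV-1 RT on rAdT and rCdG template/primers.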

Assay [3] is described as follows: 50% Inhibitory activity against fusion; No inhibition at a highest dose of 100 uM.
Assay [4] concerns Human immunodeficiency virus 1. The experiment in a line: Effective antiviral concentration against HIV-1 infected CEM-SS cells. It is filed as functional, organism-based. The settings on record: Human immunodeficiency virus 1, CEM-SS. In outline: as §1
Assay [5] has as its target Human immunodeficiency virus type 1 integrase (Human immunodeficiency virus 1, UniProt Q7ZJM1). The experiment in a line: 50% Inhibitory activity against Integrase; No inhibition at a highest dose of 100 uM. In outline:
as §2

The test system of assay [6] is Human immunodeficiency virus 1. As to the kind of experiment: Nucleocapsid p7 protein (NCp7) zinc finger domain reactivity was measured by Trp37 fluorescence assay expressed as the average decrease in relative fluorescence units over 30 min. The assay is classed as functional. In outline:
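Recombinant HIV-1 NCp7 (pET3A construct expressed in E. coli BL21); intrinsic fluorescence of Trp37 in the C-terminal zinc finger monitored over 30 min after compound addition. Value is the mean fall in relative fluorescence units per minute across 30 min, taken as a readout of Zn ejection. Dithiane or DIBA-1 served as reference. Where glutathione pretreatment was used, 2 mM compound was held 2 h at 37 °C with 2–8 M excess reduced glutathione, then diluted 40-fold to 50 μM final compound.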

Assay [7] in a line: 50% Inhibitory activity against attachment; No inhibition at a highest dose of 100 uM.
The target of assay [8] is Human immunodeficiency virus type 1 protease (Human immunodeficiency virus 1, UniProt Q72874). The experiment in a line: 50% Inhibitory activity against protease; No inhibition at a highest dose of 100 uM. In outline:
as §2

pEC50, pIC50: −log10 of the molar value.

Human immunodeficiency virus type 1 integrase, sequence (Q7ZJM1 whole entry): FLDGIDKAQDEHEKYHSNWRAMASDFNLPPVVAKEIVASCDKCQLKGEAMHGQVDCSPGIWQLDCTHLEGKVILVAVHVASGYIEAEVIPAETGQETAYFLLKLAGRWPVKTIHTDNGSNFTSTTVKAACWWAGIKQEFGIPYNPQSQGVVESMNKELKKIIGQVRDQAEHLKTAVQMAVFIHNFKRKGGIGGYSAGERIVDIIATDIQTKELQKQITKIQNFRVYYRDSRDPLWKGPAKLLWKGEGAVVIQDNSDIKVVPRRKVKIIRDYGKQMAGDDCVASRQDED

In general, pIC50 refers to the negative decadic logarithm of the IC50, by convention in mol/L. Read a high pIC50 as a low IC50. Usually pEC50 stands for the EC50 on a negative log10 scale, so that one unit is a factor of ten. The low end stands for a large EC50, the high end for a small EC50. For the compound `CC(=O)NS(=O)(=O)c1ccc(NC(=O)c2ccccc2SC(=O)CCCCBr)cc1`, in assay [1], the pIC50 is 3.73. In addition, the IC50 entry in assay [2], in assay [3], in assay [5], in assay [7] and in assay [8] was “No inhibition” throughout. The pEC50 in assay [4] was 5.42. Also, the Zinc finger reactivity in assay [6] was 1.8 RFU min-1.

Regarding `O=C(CCCC[n+]1ccccc1)Sc1ccccc1C(=O)Nc1ccc(S(=O)(=O)c2ccc([N+](=O)[O-])cc2)cc1.[Br-]`, in assay [1], the pIC50 was < 3.50. In addition, the IC50 entry in assay [2], in assay [5] and in assay [7] was “No inhibition” each time. Moreover, the pEC50 in assay [4] was 5.26. In assay [6], this compound showed a Zinc finger reactivity of 4.1 RFU min-1.

Regarding `CC(=O)NS(=O)(=O)c1ccc(NC(=O)c2ccccc2SC(=O)CCCC[n+]2ccccc2)cc1.[Br-]`, the pIC50 in assay [1] was < 3.50. Moreover, the IC50 result in assay [2], in assay [5], in assay [7] and in assay [8] was “No inhibition” each time. For the same compound, in assay [4], the pEC50 is 5.21. Besides, the Zinc finger reactivity in assay [6] was 3.6 RFU min-1.

Take `CC(=O)NS(=O)(=O)c1ccc(NC(=O)c2ccccc2SC(=O)c2ccccc2)cc1`: the negative-log IC50 (pIC50) in assay [1] was 4.34. The same compound gave a pEC50 in assay [4] of 5.59. The Activity in assay [6] was determined as 2.2 RFU min-1.

Consider `CC(=O)Nc1cccc(S(=O)(=O)c2cccc(NC(=O)c3ccccc3SSc3ccccc3C(=O)Nc3cccc(S(=O)(=O)c4cccc(NC(C)=O)c4)c3)c2)c1`, for which the pIC50 in assay [1] was 4.23. The negative-log EC50 (pEC50) in assay [4] was 6.21. Further, the Activity in assay [6] worked out at 2 RFU min-1.

Regarding `O=C(Nc1ccc(S(=O)(=O)c2ccc(NC(=O)c3ccccc3SSc3ccccc3C(=O)Nc3ccc(S(=O)(=O)c4ccc(NC(=O)c5cc([N+](=O)[O-])cc([N+](=O)[O-])c5)cc4)cc3)cc2)cc1)c1cc([N+](=O)[O-])cc([N+](=O)[O-])c1`, the negative logarithm of the IC50 (pIC50) in assay [1] is < 3.50. This compound also had a pEC50 in assay [4] of 3.62. In addition, in assay [6], the Activity was found to be 1.6 RFU min-1.

With `NS(=O)(=O)c1ccc(NC(=O)CNC(=O)c2ccccc2SSc2ccccc2C(=O)NCC(=O)Nc2ccc(S(N)(=O)=O)cc2)cc1`, the pIC50 in assay [1] was 4.75. Also, in assay [4], the negative logarithm of the EC50 (pEC50) is 5.80. Moreover, the Activity in assay [6] amounted to 7.9 RFU min-1.

For the compound `COc1ccc(C(=O)Nc2ccc(S(=O)(=O)c3ccc(NC(=O)c4ccccc4SSc4ccccc4C(=O)Nc4ccc(S(=O)(=O)c5ccc(NC(=O)c6ccc(OC)cc6)cc5)cc4)cc3)cc2)cc1`, the pIC50 in assay [1] was 4.10. The same compound showed a pEC50 in assay [4] of 5.42. Besides, the Activity in assay [6] was determined as 6.9 RFU min-1.

For the compound `COc1ccc(C(=O)Sc2ccccc2C(=O)Nc2ccc(S(=O)(=O)NC(C)=O)cc2)cc1`, the pIC50 in assay [1] is 4.36. In addition, the pEC50 in assay [4] is 5.55. Moreover, the Activity in assay [6] was 3.5 RFU min-1.

For the compound `NS(=O)(=O)c1ccc(CNC(=O)c2ccccc2SSc2ccccc2C(=O)NCc2ccc(S(N)(=O)=O)cc2)cc1`, the negative-log IC50 (pIC50) in assay [1] is 4.71. The negative logarithm of the EC50 (pEC50) in assay [4] is 6.48. The same compound registered an Activity in assay [6] of 3.3 RFU min-1.

`CC(=O)NS(=O)(=O)c1ccc(NC(=O)c2ccccc2SC(=O)CCCCC[n+]2ccccc2)cc1.[Br-]` showed a pIC50 in assay [1] of 4.16. Moreover, in assay [4], the pEC50 is 4.98. Further, the Activity in assay [6] came to 1.9 RFU min-1.

On to `NS(=O)(=O)c1ccc(Cn2sc3ccccc3c2=O)cc1`, for which the pIC50 in assay [1] is 4.27. For the same compound, the pEC50 in assay [4] is 4.86. In addition, the Activity in assay [6] came out at 2.7 RFU min-1.
